The subject of data set [1] is Human alphaherpesvirus 1. The data set is described as follows: Evaluated for the antiviral activity against Herpes simplex virus type 1 (HSV-1) strain BWS by the plaque reduction assay. It counts as functional. The note with it: read-out: ID50 (the source's name). In outline: (§1)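 Plaque reduction in Vero cells: about 50 PFU HSV per well adsorbed 1 h with intermittent shaking. Inoculum removed; 10% EMEM with 2-fold drug dilutions added in triplicate, with no-drug virus controls. 48 h at 37 °C, 5% CO2, then Giemsa stain and plaque count. ID50 is the concentration giving 50% plaque reduction versus control.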
(Plaque reduction counts the foci of infection that form in a cell layer.)

For another data set, the system named is Vero. The data set is described as follows: Evaluated for the antiviral activity against Vero cells by proliferation assays (in uninfected cells). Particulars: Chlorocebus sabaeus, read-out: ID50 (the source's name). The format is functional. A digest of the protocol: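 Cell proliferation assay in uninfected Vero cells; ID50 in µg/mL.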
The subject of data set [2] is Human alphaherpesvirus 2. Briefly: Evaluated for the antiviral activity against Herpes simplex virus type 2 (HSV-2) strain G by the plaque reduction assay. It counts as functional. The note with it: read-out: ID50 (the source's name). A digest of the protocol:
as §1

Data set [3] can be described thus: Evaluated for the dissociation constant. Particulars: read-out: pKa2. The format is ADME.
Another data set has as its system guanylate kinase. The data set is described as follows: Evaluated for the kinetic parameter Km, with bovine brain guanylate kinase. The format is ADME, Bos taurus. Particulars: cattle.
For data set [4], the system named is Human betaherpesvirus 5. The data set is described as follows: Evaluated for the antiviral activity against Human cytomegalovirus (HCMV) strain AD-169 by the plaque reduction assay. The note with it: read-out: ID50 (the source's name). The format is functional. In outline:
(§2)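 HCMV AD169 grown and titered at 37 °C in MRC-5 human embryonic lung diploid cells. Plaque reduction assay in MRC-5 with 2-fold drug dilutions in triplicate and no-drug virus controls. ID50 is the concentration reducing plaques by 50% versus control.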

A short description of data set [5]: Evaluated for the rate of phosphorylation with bovine brain guanylate kinase. The format is ADME, Bos taurus. The note with it: cattle.
Data set [6] relates to Human alphaherpesvirus 1. The data set is described as follows: (§3) Evaluated for the antiviral activity against Herpes simplex virus type 1 (HSV-1). It counts as organism-based. Particulars: read-out: ID50 (the source's name). A digest of the protocol: as §1
In data set [7] the test system is Rauscher murine leukemia virus. Briefly: Evaluated for the antiretroviral activity against Rauscher murine leukemia virus (R-MuLV). It counts as functional. The note with it: read-out: ID50 (the source's name). A digest of the protocol: (§4)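 Rauscher murine leukemia virus tested by UV-XC plaque assay; ID50 in µg/mL.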
Data set [8] has as its system CCRF-CEM. The data set is described as follows: Evaluated for the anticellular activity against CEM cells. It counts as functional. The note with it: Homo sapiens, read-out: ID50 (the source's name). A digest of the protocol:
(§5)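 CEM cells, uninfected; cell count by dye exclusion; ID50 in µg/mL.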

Data set [9] has as its system Human immunodeficiency virus 1. Briefly: Evaluated for the antiretroviral activity against Human immunodeficiency virus type 1. It counts as functional. The note with it: read-out: ID50 (the source's name). In outline: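 CEM-F cells infected with about 30 TCID50 of HIV (LAV strain) for 45 min at 37 °C. Compound added at various concentrations, then 8-day incubation. p24 gag protein in culture supernatant measured by enzyme-capture ELISA. ID50 (µg/mL) is the dose inhibiting 50% of virus expression.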

In data set [10] the test system is Human alphaherpesvirus 2. The data set is described as follows: Evaluated for the antiviral activity against Herpes simplex virus type 2 (HSV-2) with strain G by the plaque reduction assay. The format is functional. The note with it: read-out: ID50 (the source's name). In outline: as §1
The species named for another data set is Bos taurus. The data set is described as follows: Evaluated for the rate of phosphorylation with bovine brain guanylate kinase. It counts as ADME. Particulars: cattle, in vivo.
Data set [11] relates to Human betaherpesvirus 5. The data set is described as follows: Evaluated for the antiviral activity against Human cytomegalovirus (HCMV) with strain AD-169 by the plaque reduction assay. The format is functional. Particulars: read-out: ID50 (the source's name). In outline:
as §2

Data set [12] concerns CCRF-CEM. Briefly: Evaluated for the anticellular activity against CEM cells by dye-exclusion method. It counts as functional. The note with it: Homo sapiens, read-out: ID50 (the source's name). A digest of the protocol: as §5
The test system of data set [13] is Human alphaherpesvirus 1. The data set is described as §3. The format is functional. Particulars: read-out: ID50 (the source's name). In outline:
as §1

The subject of data set [14] is Rauscher murine leukemia virus. The data set is described as follows: Evaluated for the antiretroviral activity against Rauscher-murine leukemia virus (R-MuLV). The format is functional. The note with it: read-out: ID50 (the source's name). In outline:
as §4

Data set [15] can be described thus: Evaluated for the second dissociation constant. It counts as ADME. The note with it: read-out: pKa2.

In brackets after ≈: the same amount, converted by molar mass.

On to `Nc1nc(O)c2ncn(CCCC(F)(F)P(=O)(O)O)c2n1`, for which the IC50 in the data set on Human alphaherpesvirus 1 [1] was greater than 100 µg/mL; in the data set on Vero it was 100 µg/mL (≈ 309 µM); in the data set on Human alphaherpesvirus 2 [2], greater than 100 µg/mL. In data set [3], the pKa stood at 5.52.

On to `Nc1nc(O)c2ncn(CCCOCP(=O)(O)O)c2n1`, for which the IC50 in the data set with Human alphaherpesvirus 1 [1] is 65.5 µg/mL (≈ 216 µM); in the data set on Human betaherpesvirus 5 [4] it was 6 µg/mL (≈ 19.8 µM); in the data set with Human alphaherpesvirus 1 [6] it was 65.5 µg/mL (≈ 216 µM); in data set [7], 0.04 µg/mL (≈ 0.132 µM); with Vero it was 76 µg/mL (≈ 251 µM); in the data set on CCRF-CEM [8], greater than 100 µg/mL. The IC50 in data set [9] is 7.8 µg/mL (≈ 25.7 µM); with Human alphaherpesvirus 2 [2], greater than 100 µg/mL. Further, the Km with guanylate kinase turned out to be 4.7 mM. For the same molecule, in data set [5], the “Relative Vmax” value came to 0.0024.

Consider `Nc1nc(O)c2ncn(CCCCP(=O)(O)O)c2n1`, for which the IC50 with Human alphaherpesvirus 1 [1] is greater than 100 µg/mL; in the data set with Human alphaherpesvirus 2 [10], greater than 100 µg/mL; with Vero, 100 µg/mL (≈ 348 µM). In addition, the pKa in data set [3] amounted to 7.08.

For `Nc1nc(O)c2ncn(CCSCP(=O)(O)O)c2n1`, the IC50 was greater than 100 µg/mL with Human alphaherpesvirus 1 [1], 100 µg/mL (≈ 328 µM) with Vero and greater than 100 µg/mL with Human alphaherpesvirus 2 [2]. Besides, the pKa in data set [3] was 6.59.

`CC(COCP(=O)(O)O)n1cnc2c(O)nc(N)nc21` (stereo not drawn): the IC50 is 2.92 µg/mL (≈ 9.63 µM) in the data set on Human alphaherpesvirus 1 [1]; 3.29 µg/mL (≈ 10.9 µM) in the data set with Human alphaherpesvirus 2 [10]; 3 µg/mL (≈ 9.89 µM) in the data set with Human alphaherpesvirus 1 [6]; 0.4 µg/mL (≈ 1.32 µM) in the data set with Human betaherpesvirus 5 [11]; 60 µg/mL (≈ 198 µM) in the data set on Vero; 8.4 µg/mL (≈ 27.7 µM) in [9]. In addition, in the data set with CCRF-CEM [12], the IC50 was greater than 100 µg/mL. The Km with guanylate kinase turned out to be 3.9 mM. In addition, in the data set listed under Bos taurus, the “Relative Vmax” value is recorded as 0.073.

As to `Nc1nc2c(ncn2COCCP(=O)(O)O)c(=O)[nH]1`, the IC50 in the data set on Human alphaherpesvirus 1 [1] was greater than 100 µg/mL; with Human alphaherpesvirus 2 [10], greater than 100 µg/mL; with Human alphaherpesvirus 1 [6], greater than 145 µg/mL; in the data set with Vero, 100 µg/mL (≈ 346 µM). In [3], the pKa came out at 6.76.

For the molecule `Nc1nc(O)c2ncn(CCCCOCP(=O)(O)O)c2n1`, the IC50 in the data set on Human alphaherpesvirus 1 [1] is greater than 100 µg/mL; in the data set with Human alphaherpesvirus 1 [6], greater than 145 µg/mL; with Vero, 100 µg/mL (≈ 315 µM); in the data set with Human alphaherpesvirus 2 [2] it was greater than 100 µg/mL.

`Nc1ncnc2c1ncn2CCCOCP(=O)(O)O`: the IC50 in the data set with Human alphaherpesvirus 1 [1] is greater than 100 µg/mL; in the data set on Vero it was 100 µg/mL (≈ 348 µM); in the data set on Human alphaherpesvirus 2 [2], greater than 100 µg/mL.

On to `Nc1nc2c(ncn2[C@H]2C[C@H](O)[C@@H](COP(=O)(O)O)O2)c(=O)[nH]1`, for which the Km in the data set on guanylate kinase stood at 1.2 mM. The “Relative Vmax” value in [5] is 14.

Turning to `Nc1nc2c(ncn2COCCO)c(=O)[nH]1` [ACYCLOVIR], the IC50 in the data set with Human alphaherpesvirus 1 [1] is 0.5 µg/mL (≈ 2.22 µM); with Human betaherpesvirus 5 [4], 38.4 µg/mL (≈ 171 µM); in the data set with Vero, 100 µg/mL (≈ 444 µM); with Human alphaherpesvirus 2 [2] it was 2.4 µg/mL (≈ 10.7 µM).

For `Nc1ncnc2c1ncn2CCOCP(=O)(O)O` [ADEFOVIR], the IC50 was 21 µg/mL (≈ 76.9 µM) with Human alphaherpesvirus 1 [1]; 0.93 µg/mL (≈ 3.4 µM) in the data set with Human betaherpesvirus 5 [4]; 0.05 µg/mL (≈ 0.183 µM) in data set [7]; greater than 100 µg/mL with Vero; 3 µg/mL (≈ 11 µM) in data set [9]; 9.4 µg/mL (≈ 34.4 µM) in the data set with Human alphaherpesvirus 2 [2]. Further, the IC50 with CCRF-CEM [12] was greater than 100 µg/mL.

With `Nc1nc2c(ncn2[C@@H]2O[C@H](COP(=O)(O)O)[C@H](O)[C@@H]2O)c(=O)[nH]1` [E626], in the data set with guanylate kinase, the Km came to 3.3 mM. Besides, the “Relative Vmax” value in data set [5] worked out at 100.

With `Nc1nc2c(ncn2CCOCP(=O)(O)O)c(=O)[nH]1` [GS-438], the IC50 is 0.08 µg/mL (≈ 0.277 µM) in the data set with Human alphaherpesvirus 1 [1]; 0.04 µg/mL (≈ 0.138 µM) in the data set on Human betaherpesvirus 5 [4]; 0.1 µg/mL (≈ 0.346 µM) with Human alphaherpesvirus 1 [13]; 0.001 µg/mL (≈ 0.00346 µM) in data set [14]; 5 µg/mL (≈ 17.3 µM) in the data set on Vero; 10 µg/mL (≈ 34.6 µM) in the data set on CCRF-CEM [8]. Besides, the IC50 in [9] is greater than 10 µg/mL; in the data set on Human alphaherpesvirus 2 [2], 0.69 µg/mL (≈ 2.39 µM). Besides, the Km in the data set on guanylate kinase is 2.7 mM. Besides, in [5], the “Relative Vmax” value is reported as 0.11. The pKa in data set [3] was 6.52.

For `Cc1cn([C@H]2C[C@H](O)[C@@H](COP(=O)(O)O)O2)c(=O)[nH]c1=O` [THYMIDINE MONOPHOSPHATE], the pKa in data set [15] came to 6.5.

In the case of `Cc1cn([C@H]2C[C@H](N=[N+]=[N-])[C@@H](CO)O2)c(=O)[nH]c1=O` [ZIDOVUDINE], the results for the IC50 (in [7]; in data set [9]; in the data set with CCRF-CEM [12]) were 0.001 µg/mL (≈ 0.00374 µM), 0.05 µg/mL (≈ 0.187 µM) and greater than 50 µg/mL, respectively.

As a reminder, the Km is the substrate concentration at which the rate is half of its maximum.

For the origin of these results see ChEMBL document CHEMBL1124745, “Acyclic purine phosphonate analogues as antiviral agents. Synthesis and structure-activity relationships” (J Med Chem, 1990).
